Results on 22 compounds are retold here after ChEMBL document CHEMBL3259518, “Semisynthesis, ex vivo evaluation, and SAR studies of coumarin derivatives as potential antiasthmatic drugs” (Eur J Med Chem, 2014).

Type in all cases: functional
The nature of experiment [1]: Antiasthamic activity in Wistar rat tracheal ring assessed as reversal of carbachol-induced contraction at 0.1 to 500 uM relative to control. The settings on record: Trachea. The method, boiled down:
(§1)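 Tracheas from male Wistar rats (250–300 g) were cleaned and cut into 4–5 mm rings of 2–3 cartilages each. Tension was recorded with force transducers. After equilibration, rings were contracted with 1 µM carbachol and washed every 40 min for 2 h. Cumulative concentration–response curves followed carbachol contraction, with relaxation taken from tone before vs after addition. Theophylline (1.67–550 µM) was the positive control. Six animals per group; EC50 and Emax came from nonlinear curve fitting.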

Experiment [2] is described as follows: Antiasthamic activity in Wistar rat tracheal ring assessed as reversal of carbachol-induced contraction. The settings on record: Trachea. The method, boiled down: as §1
Another experiment has as its system Trachea. As to the kind of experiment: Potency index, ratio of theophylline EC50 to compound EC50 for antiasthamic activity in Wistar rat tracheal ring assessed as reversal of carbachol-induced contraction.

With `CCOC(=O)COc1cc2ccc(=O)oc2cc1OCC(=O)OCC`, in experiment [1], the Emax came out at 33%. Take `COc1ccc2c(C)cc(=O)oc2c1` [HYMECROMONE METHYL ETHER]: in experiment [1], the maximal response (Emax) came out at 100%. The 50% effective concentration (EC50) in experiment [2] was found to be 230 µM. `O=C(Oc1ccc2ccc(=O)oc2c1)c1ccccc1`: in experiment [1], the maximal effect (Emax) came to 26%. As for `CCCOc1ccc2c(C)cc(=O)oc2c1`, in experiment [1], the maximal effect (Emax) was determined as 100%. Also, in experiment [2], the concentration for a half-maximal effect (EC50) worked out at 267 µM. In the case of `Cn1c(=O)c2nc[nH]c2n(C)c1=O` [THEOPHYLLINE], the Emax in experiment [1] amounted to 100%. In addition, the EC50 in experiment [2] amounted to 144 µM.

In the case of `CC(=O)Oc1cc2ccc(=O)oc2cc1OC(C)=O`, in experiment [1], the maximal effect (Emax) was determined as 77%. Moreover, the concentration for a half-maximal effect (EC50) in experiment [2] is 231 µM. Taken in the same sequence, the figures for `COc1ccc2ccc(=O)oc2c1` [HERNIARIN] were 100% and 244 µM. As for `CC(=O)Oc1ccc2ccc(=O)oc2c1` [7-ACETOXYCOUMARIN], the Emax in experiment [1] came to 16%.

As to `CCCOc1ccc2ccc(=O)oc2c1` [7-PROPOXYCOUMARIN], the Emax in experiment [1] is 100%. The EC50 in experiment [2] is 133 µM. As for `CCOc1ccc2ccc(=O)oc2c1` [ETHOXYCOUMARIN], the Emax in experiment [1] came to 100%. Besides, the concentration for a half-maximal effect (EC50) in experiment [2] is 245 µM. Regarding `CCOc1cc2ccc(=O)oc2cc1OCC`, in the experiment with Trachea, the “Ratio EC50” value is on record as 4. In addition, the Emax in experiment [1] is 100%. Also, the EC50 in experiment [2] was 42 µM. As to `CCOc1ccc2c(C)cc(=O)oc2c1`, in experiment [1], the Emax was 100%. The 50% effective concentration (EC50) in experiment [2] was found to be 80 µM. With `Cc1cc(=O)oc2cc(OC(=O)c3ccccc3)ccc12`, the maximal response (Emax) in experiment [1] worked out at 34%. Consider `O=c1ccc2cc(O)c(O)cc2o1` [ESCULETIN], for which, in experiment [1], the Emax was 47.9%.

For the compound `CCCOc1cc2ccc(=O)oc2cc1OCCC`, the Emax in experiment [1] is 100%. Further, in experiment [2], the EC50 came to 89 µM. With `CC(=O)Oc1ccc2c(C)cc(=O)oc2c1`, in experiment [1], the Emax is 62%. Also, in experiment [2], the concentration for a half-maximal effect (EC50) turned out to be 360 µM. Take `O=C(Oc1cc2ccc(=O)oc2cc1OC(=O)c1ccccc1)c1ccccc1`: the Emax in experiment [1] was 12%. For the compound `CCOC(=O)COc1ccc2c(C)cc(=O)oc2c1`, the Emax in experiment [1] was determined as 70%. In experiment [2], the EC50 was 200 µM. Taken in the same sequence, the figures for `Cc1cc(=O)oc2cc(O)ccc12` [HYMECROMONE] were 90% and 260 µM. Regarding `COc1cc2ccc(=O)oc2cc1OC` [SCOPARONE], the maximal response (Emax) in experiment [1] is 100%. Besides, the EC50 in experiment [2] worked out at 80 µM.

For the compound `O=c1ccc2ccc(O)cc2o1` [UMBELLIFERONE], in experiment [1], the Emax stood at 67%. Further, in experiment [2], the EC50 was determined as 449 µM. As to `CCOC(=O)COc1ccc2ccc(=O)oc2c1`, the Emax in experiment [1] was found to be 31%.

As a reminder, the Emax is the maximal effect, on the per cent scale that the assay sets. As usually defined, the EC50 is the concentration giving half of the maximal effect.
